This is an account of results in ChEMBL document CHEMBL4020830, “Design, Synthesis, and Evaluation of a Novel Series of Indole Sulfonamide Peroxisome Proliferator Activated Receptor (PPAR) α/γ/δ Triple Activators: Discovery of Lanifibranor, a New Antifibrotic Clinical Candidate” (J Med Chem, 2018).

What all share (assay type): cell-based
The target of assay [1] is T1, Peroxisome proliferator-activated receptor gamma (Homo sapiens, UniProt P37231).
T1 sequence (P37231 whole entry): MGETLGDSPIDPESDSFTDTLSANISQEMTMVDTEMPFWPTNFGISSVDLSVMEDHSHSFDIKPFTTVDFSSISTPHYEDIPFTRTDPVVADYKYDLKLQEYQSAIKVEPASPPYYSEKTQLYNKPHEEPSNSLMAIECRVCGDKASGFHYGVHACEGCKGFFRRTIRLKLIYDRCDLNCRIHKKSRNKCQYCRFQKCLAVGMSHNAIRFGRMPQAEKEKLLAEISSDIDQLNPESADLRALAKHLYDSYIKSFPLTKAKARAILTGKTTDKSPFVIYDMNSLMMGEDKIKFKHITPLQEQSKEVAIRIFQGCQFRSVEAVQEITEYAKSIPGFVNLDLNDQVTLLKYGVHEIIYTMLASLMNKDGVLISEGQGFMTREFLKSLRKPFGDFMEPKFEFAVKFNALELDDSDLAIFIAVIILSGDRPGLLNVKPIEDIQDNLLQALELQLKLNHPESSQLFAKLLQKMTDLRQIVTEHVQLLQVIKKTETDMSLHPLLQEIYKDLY
Kind of assay: Transactivation of human GAL4-fused PPARgamma LBD expressed in African green monkey COS7 cells co-expressing 5Gal4 pGL3 TK Luc after overnight incubation by luciferase reporter gene assay. The gist of the method: (§1)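 Cell-based Gal-4 transactivation assay in COS-7 cells transfected with PPARα, PPARδ or PPARγ ligand-binding domain. EC50 and Emax were derived, with Emax as maximum activation in percent of control. EC50s are means of at least two independent experiments performed in triplicate.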
A general note: Reporter assays use an easily measured gene product as a stand-in for the process of interest.

Assay [2] has as its target T2, Peroxisome proliferator-activated receptor delta (Homo sapiens) (UniProt Q03181).
T2 sequence (whole entry): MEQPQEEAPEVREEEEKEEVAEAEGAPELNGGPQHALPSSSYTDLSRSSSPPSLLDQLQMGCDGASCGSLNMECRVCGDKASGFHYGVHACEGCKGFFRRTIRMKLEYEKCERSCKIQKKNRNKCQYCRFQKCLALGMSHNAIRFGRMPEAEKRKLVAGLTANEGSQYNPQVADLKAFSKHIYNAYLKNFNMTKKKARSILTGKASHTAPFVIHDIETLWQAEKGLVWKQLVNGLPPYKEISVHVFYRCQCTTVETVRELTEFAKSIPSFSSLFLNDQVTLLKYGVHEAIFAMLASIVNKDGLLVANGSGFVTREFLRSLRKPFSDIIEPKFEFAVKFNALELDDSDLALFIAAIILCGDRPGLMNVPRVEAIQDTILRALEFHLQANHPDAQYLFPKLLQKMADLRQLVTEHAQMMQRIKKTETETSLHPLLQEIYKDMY
Kind of assay: Transactivation of human GAL4-fused PPARdelta LBD expressed in African green monkey COS7 cells co-expressing 5Gal4 pGL3 TK Luc after overnight incubation by luciferase reporter gene assay relative to GW501516. A digest of the protocol: as §1

Assay [3] deals with T3, Peroxisome proliferator-activated receptor alpha (Homo sapiens, UniProt Q07869).
T3 sequence (Q07869 whole entry): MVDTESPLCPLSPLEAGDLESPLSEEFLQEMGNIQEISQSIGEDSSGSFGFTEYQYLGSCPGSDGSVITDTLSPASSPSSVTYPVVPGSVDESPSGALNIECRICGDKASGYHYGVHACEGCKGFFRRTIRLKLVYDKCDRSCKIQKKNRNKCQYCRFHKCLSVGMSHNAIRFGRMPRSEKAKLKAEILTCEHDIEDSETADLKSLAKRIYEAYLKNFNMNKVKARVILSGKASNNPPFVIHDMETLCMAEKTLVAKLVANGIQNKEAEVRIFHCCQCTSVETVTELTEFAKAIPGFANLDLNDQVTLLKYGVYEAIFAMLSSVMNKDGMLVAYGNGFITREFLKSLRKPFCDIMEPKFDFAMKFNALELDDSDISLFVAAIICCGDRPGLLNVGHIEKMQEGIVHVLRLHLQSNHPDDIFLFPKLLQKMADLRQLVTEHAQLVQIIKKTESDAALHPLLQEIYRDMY
Kind of assay: Transactivation of human GAL4-fused PPARalpha LBD expressed in African green monkey COS7 cells co-expressing 5Gal4 pGL3 TK Luc after overnight incubation by luciferase reporter gene assay. The gist of the method: as §1

Assay [4] addresses T4, Peroxisome proliferator-activated receptor gamma (Homo sapiens) (UniProt P37231).
T4 sequence (whole entry): T1 sequence (P37231 whole entry)
Put plainly: Transactivation of human GAL4-fused PPARgamma LBD expressed in African green monkey COS7 cells co-expressing 5Gal4 pGL3 TK Luc after overnight incubation by luciferase reporter gene assay relative to rosiglitazone. A digest of the protocol: as §1

Assay [5] concerns the target T5, Peroxisome proliferator-activated receptor alpha (Homo sapiens) (UniProt Q07869).
T5 sequence (whole entry): T3 sequence (Q07869 whole entry)
Put plainly: Transactivation of human GAL4-fused PPARalpha LBD expressed in African green monkey COS7 cells co-expressing 5Gal4 pGL3 TK Luc after overnight incubation by luciferase reporter gene assay relative to fenofibric acid. The gist of the method: as §1

For assay [6], the target named is T6, Peroxisome proliferator-activated receptor delta (Homo sapiens, UniProt Q03181).
T6 sequence (Q03181 whole entry): T2 sequence (whole entry)
Put plainly: Transactivation of human GAL4-fused PPARdelta LBD expressed in African green monkey COS7 cells co-expressing 5Gal4 pGL3 TK Luc after overnight incubation by luciferase reporter gene assay. The gist of the method:
as §1

The EC50 is the concentration that produces a half-maximal response. Consider `Cc1nc2cc(S(=O)(=O)n3c(CCCC(=O)O)cc4cc(Cl)ccc43)ccc2s1`, for which the concentration giving a half-maximal response (EC50) in assay [1] amounted to 175 nM; in assay [3], 2360 nM; in assay [6], 1100 nM. Also, the Emax in assay [2] was 20%; in assay [4], 39%; in assay [5], 22%.
For the compound `Nc1nc2ccc(S(=O)(=O)n3c(CCCC(=O)O)cc4cc(Cl)ccc43)cc2s1`, the half-maximal effective concentration (EC50) in assay [1] turned out to be 41 nM; in assay [3], 1260 nM; in assay [6] it was 919 nM. Also, the values for the Emax in assay [2], in assay [4] and in assay [5] were 82%, 74% and 57%, respectively.
Regarding `O=C(O)CCCc1cc2cc(Cl)ccc2n1S(=O)(=O)c1ccc2nc[nH]c2c1`, the concentration for a half-maximal effect (EC50) in assay [1], in assay [3] and in assay [6] was more than 5000 nM in each case. In addition, the results for the Emax in assay [2], in assay [4] and in assay [5] were 20%, 42% and 43%, respectively.
`O=C(O)CCCc1cc2cc(C(F)(F)F)ccc2n1S(=O)(=O)c1ccc(Cl)cc1`: the concentration giving a half-maximal response (EC50) in assay [1] was found to be 629 nM; in assay [3], 2820 nM; in assay [6] it was 1650 nM. Moreover, the Emax in assay [2] worked out at 38%; in assay [4], 36%; in assay [5], 45%.
`O=C(O)CCCc1cc2cc(C(F)(F)F)ccc2n1S(=O)(=O)c1cccc(OC(F)(F)F)c1`: the concentration giving a half-maximal response (EC50) in assay [1] amounted to 201 nM; in assay [3], 2760 nM; in assay [6], 1140 nM. Further, the Emax worked out at 23% in assay [2], 39% in assay [4] and 50% in assay [5].
Consider `O=C(O)CCCCc1cc2cc(Cl)ccc2n1S(=O)(=O)c1ccccc1`, for which the Emax in assay [2], in assay [4] and in assay [5] was less than 20% throughout.
Consider `Cc1nc2ccc(S(=O)(=O)n3c(CCCC(=O)O)cc4cc(Cl)ccc43)cc2s1`, for which the EC50 in assay [1] came out at 11 nM; in assay [6] it was 441 nM. Besides, the Emax in assay [2] was 27%; in assay [4] it was 36%; in assay [5], less than 20%.
Consider `O=C(O)CCCc1cc2cc(Cl)ccc2n1S(=O)(=O)c1ccc2c(c1)OCO2`, for which the figures for the EC50 in assay [1], in assay [3] and in assay [6] were 71 nM, 790 nM and 977 nM, respectively. Moreover, the results for the Emax in assay [2], in assay [4] and in assay [5] were 43%, 45% and 77%, respectively.
Regarding `CN1CCOc2ccc(S(=O)(=O)n3c(CCCC(=O)O)cc4cc(Cl)ccc43)cc21`, the half-maximal effective concentration (EC50) in assay [1] stood at 16 nM; in assay [3], 410 nM; in assay [6] it was 697 nM. Moreover, the figures for the Emax in assay [2], in assay [4] and in assay [5] were 54%, 48% and 113%, respectively.
Turning to `CC(C)(CCc1cc2cc(Cl)ccc2n1S(=O)(=O)c1ccccc1)C(=O)O`, the EC50 in assay [1] stood at 910 nM; in assay [3] it was 160 nM. Moreover, the Emax in assay [2] is less than 20%; in assay [4], 32%; in assay [5], 90%.
On to `Nc1nc2ccc(S(=O)(=O)n3c(CCCC(=O)O)cc4cc(Cl)ccc43)cc2o1`, for which the results for the EC50 in assay [1], in assay [3] and in assay [6] were 378 nM, more than 5000 nM and 1390 nM, respectively. For the same compound, the Emax is 66% in assay [2], 52% in assay [4] and 44% in assay [5].
As for `Cc1ccc2c(c1)cc(CCCC(=O)O)n2S(=O)(=O)c1ccccc1`, the EC50 in assay [1] was 284 nM; in assay [3], 1300 nM; in assay [6], more than 5000 nM. Moreover, the values for the Emax in assay [2], in assay [4] and in assay [5] were 45%, 38% and 46%, respectively.
Regarding `O=C(O)CCCc1cc2cc(Cl)ccc2n1S(=O)(=O)c1ccc2ccccc2c1`, in assay [1], the concentration for a half-maximal effect (EC50) is 35 nM. Further, the results for the Emax in assay [2], in assay [4] and in assay [5] were less than 20%, 34% and less than 20%, respectively.
In the case of `O=C(O)CCCc1cc2cc(C(F)(F)F)ccc2n1S(=O)(=O)c1ccccc1`, the figures for the EC50 in assay [1], in assay [3] and in assay [6] were 417 nM, 1200 nM and more than 5000 nM, respectively. For the same compound, the results for the Emax in assay [2], in assay [4] and in assay [5] were 49%, 50% and 48%, respectively.
With `O=C(O)CCCc1cc2cc(C(F)(F)F)ccc2n1S(=O)(=O)c1cccc(Cl)c1`, the EC50 in assay [1] amounted to 256 nM; in assay [3], 2420 nM; in assay [6], 2030 nM. Further, the Emax amounted to 21% in assay [2], 49% in assay [4] and 70% in assay [5].
Regarding `COc1ccc(S(=O)(=O)n2c(CCCC(=O)O)cc3cc(C(F)(F)F)ccc32)cc1`, the EC50 was found to be 82 nM in assay [1], 764 nM in assay [3] and 1260 nM in assay [6]. The Emax in assay [2] came out at 24%; in assay [4], 38%; in assay [5], 55%.
`COc1ccc2c(c1)cc(CCCC(=O)O)n2S(=O)(=O)c1ccccc1`: the Emax in assay [2], in assay [4] and in assay [5] was less than 20% in each case.
With `COc1ccccc1S(=O)(=O)n1c(CCCC(=O)O)cc2cc(C(F)(F)F)ccc21`, the EC50 in assay [1] was 1250 nM; in assay [3] it was more than 5000 nM. For the same compound, the Emax in assay [2] was less than 20%; in assay [4], 35%; in assay [5], 35%.
As for `O=C(O)CCCc1cc2cc(C(F)(F)F)ccc2n1S(=O)(=O)c1ccc(OC(F)(F)F)cc1`, the EC50 in assay [1] was determined as 573 nM; in assay [3], 1960 nM; in assay [6], 2100 nM. Besides, the Emax in assay [2] is 28%; in assay [4], 32%; in assay [5], 40%.
In the case of `O=C(O)CCCc1cc2cc(Cl)ccc2n1S(=O)(=O)c1ccc2nsnc2c1`, the EC50 in assay [1] is 153 nM; in assay [3] it was more than 5000 nM; in assay [6], more than 5000 nM. In addition, the Emax in assay [2] came out at 35%; in assay [4], 67%; in assay [5], 81%.
For the compound `O=C(O)COCc1cc2cc(Cl)ccc2n1S(=O)(=O)c1ccccc1`, the Emax in assay [2], in assay [4] and in assay [5] was less than 20% each time.
With `Cc1ccc(S(=O)(=O)n2c(CCCC(=O)O)cc3cc(Cl)ccc32)cc1`, the EC50 is 277 nM in assay [1], more than 5000 nM in assay [3] and 1080 nM in assay [6]. The Emax in assay [2] came out at 29%; in assay [4], 30%; in assay [5], 36%.
Turning to `COc1ccc(S(=O)(=O)n2c(CCCC(=O)O)cc3cc(Cl)ccc32)cc1`, the EC50 in assay [1] was found to be 72 nM; in assay [3], 419 nM. Besides, the Emax was less than 20% in assay [2], 25% in assay [4] and 26% in assay [5].
In the case of `O=C(O)CCCc1cc2cc(Cl)ccc2n1S(=O)(=O)c1cccc2ccccc12`, the 50% effective concentration (EC50) in assay [1] stood at 265 nM; in assay [3], 901 nM. The Emax in assay [2] was less than 20%; in assay [4] it was 36%; in assay [5], 67%.
As to `O=C(O)CCCc1cc2cc(C(F)(F)F)ccc2n1S(=O)(=O)c1ccccc1Cl`, the EC50 in assay [1] and in assay [3] was more than 5000 nM throughout. Moreover, the Emax in assay [2] is less than 20%; in assay [4] it was 45%; in assay [5] it was 104%.
